Test system: MS2 coat protein
Test: apparent Kd, MS2 coat protein; higher = weaker binding; RNA-MaP array; FMN 200 µM where present
Method in brief: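 Each design was made on Illumina sequencing-chip clusters by stalled E. coli RNA polymerase and titrated with SNAP-549-labelled MS2 coat protein from 0.7 or 1.5 nM, doubling to 3 µM, in the absence and then the presence of constant ligand. The buffer was 100 mM Tris-HCl pH 7.5, 80 mM KCl, 4 mM MgCl2, BSA, DTT, yeast tRNA and Tween-20. The apparent Kd is the median of filtered per-cluster fits of binding curves, with green signal normalised to red-channel RNA signal and control-cluster median Fmax.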

[1] = designed as: OFF switch for flavin mononucleotide, no ligand
[2] = ligand present: flavin mononucleotide, designed as: OFF switch for flavin mononucleotide
[3] = designed as: ON switch for flavin mononucleotide, no ligand
[4] = ligand present: flavin mononucleotide, designed as: ON switch for flavin mononucleotide

| Sequence | apparent Kd [1] [nM] | apparent Kd [2] [nM] | apparent Kd [3] [nM] | apparent Kd [4] [nM] |
| --- | --- | --- | --- | --- |
| CUGGGAUCAGUAGGAUAUGCCGGACAUGAGGAUCACCCAUGUAAGGCGUGCUUCCCUCACGUGCGGCAGAAGGGCUGCGUCACU | 43.4 | 40 | – | – |
| CUGGUUCUCGUAGGAUAUGUAGGAUAUGCCUACAUGAGGAUCACCCAUGUUCGCAUGGCAGAAGGACAGAAGGACGAUCACCAC | – | – | 323 | 20.7 |
| CUGGUUGUCGUAGGAUAUGUAGGAUAUUCCUACAUGAGGAUCACCCAUGUUCGCAUGGAAGAAAGACAGAAGGACGAUGACCAU | – | – | 1190 | 52.2 |
| CUGUAUGAUGUAGGAUAUACAAUAAUAUUGUUAGUAGAAGGACAUGAGGAUCACCCAUGUAAAUUAAUUUUAAUUAUUUUUGCG | 47.2 | 36.6 | – | – |
| CUGUGACGGUGCGCAAGUGGACGUAGAAGGGUCACAUGAGGAUCACCCAUGUGGGCCUGCUAUUGACAGGAUAUACGUUCGUAC | 5.28 | 5 | – | – |
| CUGUUAUAUGAAGGAUAUACUUAACAUGAGGAUCACCCAUGUGGUGUUGUGAGUGAGUGAGUUUAGUAGAAGGUCAAUUCUUUU | 207 | 221 | – | – |
| CUUAGGUGAGGAUAUUAGUAGUAAAUGAAUAAAAUUAUUACUGAGAAGGCACAUGAGGAUCACCCAUGUUCCUC | 35.8 | 444 | – | – |
| CUUAUUUGAGGAUAUACGUCACCGUCUUCAUGAGUUCAAAUACAUGAGGAUCACCCAUGUAGAAGGCAAUUACU | 25.8 | 39.4 | – | – |
| CUUCAAGAUGUGAGGAUAUCGCCGAUGAGGAUAGUUGAGAAGGUACAUGAGGAUCACCCAUGUAGGCUGGGUUU | 31.9 | 42.1 | – | – |
| CUUCGUAUAGAGGAUAUAGGUUACUUCGGUAUCCUAGAAGGCUGUACAUGAGGAUCACCCAUGUACUUCAGAUC | 11.2 | 16.9 | – | – |
| CUUGUUUAUGUAGGAUAUGCCUGGCGUGCCUUUGCAGAAGGACAUGAGGAUCACCCAUGUAGUAUGAGGCUUACCCUUGUCGCC | 28.2 | 24.5 | – | – |
| CUUUACAUAGGAUAUAGUUGCUUUUACAUGAGGAUCACCCAUGUCUCUCCUCUCUCUCUUCUAGAAGGAUGUUUCU | 56.3 | 48.5 | – | – |
| CUUUAGUGAGGAUAUGUGGCUUCGAUCGUGAGAUCGAGGCUACAGAAGGCACAUGAGGAUCACCCAUGUACCUU | 14.3 | 17 | – | – |
| CUUUUAUAAUAGAAGGUAGACUUUAUGAGGAUCACCCAUGUGUUGGUACUAAGGAUAUGUAGUAACAUGAGGAUCACCCAUGUU | – | – | 25.9 | 26.5 |
| CUUUUGUGAGGAUAUCAGUAGUAAAUAAAUAAAAUUUCUACUGAGAAGGCACAUGAGGAUCACCCAUGUUCCUC | 38.5 | 220 | – | – |
| CUUUUGUGAGGAUAUCAGUAGUAAUUAAAUAAAAUUACUACUGAGAAGGCACAUGAGGAUCACCCAUGUUCCUC | 41.3 | 338 | – | – |
| CUUUUGUGAGGAUAUCAGUAGUUAAAUAAUAAAAUUACUACUGAGAAGGCACAUGAGGAUCACCCAUGUUCCUC | 36.4 | 201 | – | – |
| CUUUUGUGAGGAUAUCAGUAUUAAAAAAAUAAAAUUACUACUGAGAAGGCACAUGAGGAUCACCCAUGUUCCUC | 32.7 | 168 | – | – |
| CUUUUGUGAGGAUAUUAUUAGUAAAUAAAUAAAAUUACUACUGAGAAGGCACAUGAGGAUCACCCAUGUUCCUC | 24.3 | 108 | – | – |

| Sequence | apparent Kd [1] [nM] | apparent Kd [2] [nM] | apparent Kd [3] [nM] | apparent Kd [4] [nM] |
| --- | --- | --- | --- | --- |
| GAAAAGAAAGGAUAUACAGGGAAAUGAACCGCACGUAAACCACAUGAGGAUCACCCAUGUAGAAGGUUCAGUGC | 10.7 | 14.4 | – | – |
| GAAACCUCAGGUUAAGGUUGACGACAUGAGGAUCACCCAUGUAGAAGGACCAAGGCGACCGUACGGUAGGAUAUACACGGGAGG | 10.8 | 24.9 | – | – |
| GAAUAAUAGAUCCAAUAUAUCUACAUGAGGAUCACCCAUGUGCAGGAUAUGCUAAAAUUUAAUAAGCAGAAGGGCAAGAACGGC | 54.7 | 138 | – | – |
| GAAUAUUCGUUGUACAUGAGGAUCACCCAUGUGUCUUUACAUGAGGAUAUGGAUUCUAAUUGGAUCCAGAAGGCAUGAAUAUUC | – | – | 154 | 53.1 |
| GAAUGUCGGGUAGGAUAUGACUUGCCACGGAGGUCAGAAGGGCCACGACAUGAGGAUCACCCAUGUACUGUAUUCCUUUUUCAA | 25.3 | 98.1 | – | – |
| GAAUUAUUACAGAAGGUGUUUUACAUGAGGAUCACCCAUGUUUUAUUGUUUAAAUUUGAUAUUUACAAGGAUAUGUACUAAUCU | – | – | 32.1 | 24.3 |
| GAAUUCGCAUGAGGAUAUGCACUCAUUUCAUGUGCAGAAGGUAUUUCAUUAGACAUGAGGAUCACCCAUGUAUUGGUCACUAAC | – | – | 21.5 | 16.6 |
| GAAUUCGCAUGAGGAUAUGCACUCAUUUCAUGUGCAGAAGGUAUUUCAUUAGACAUGAGGAUCACCCAUGUAUUGGUCAUUAAC | – | – | 19.3 | 14.7 |
| GACACUAUGUUUGUCAGAUAGAGAGAGGAUAUGGCUCAUGAGACAUGAGGAUCACCCAUGUAUAAUCAGAAGGCUCGAGUAGGA | – | – | 12.5 | 9.56 |
| GACAUGAGGAUCACCCAUGUCCAUGCAAGAGUAGUUGAGACCAGAAGGACCGUGCGGAAUGCAGGGUAGGAUAUGGAGCCCUCA | – | – | 36.8 | 9.38 |
| GACCUGACAUAAUAAUGUAGAAAUACAUGAGGAUCACCCAUGUAGGAUAUGCAGUGGAAUACACUGCAGAAGGACAUAGUCAGG | 15.9 | 22.9 | – | – |
| GACGUGUGAGGAUAUGCCGUGCCGGUCCGGAAGGUUCGGGUGCAGAAGGCACAUGAGGAUCACCCAUGUGUAAG | 23.4 | 32.5 | – | – |
| GACUCUAAGUUUGUCAGUUAGAGAGAGGAUAUGGAAAACUUGACAUGAGGAUCACCCAUGUAUAAUCAGAAGGCUCGAGUACGA | – | – | 12.9 | 8.91 |
| GACUGACGAGGAUAUACAUGAGGAUCACCCAUGUAAGAUCAGCGACGAUAGUCGCAAUGUAGAAGGCGUCAGUC | 29.8 | 293 | – | – |
| GACUGAUUGUAGAAGGUACUUAAUAAUAUUUAAUAACUCAUGUGACAUGAGGAUCACCCAUGUAGUAAGGAUAUACAUAUCUCA | – | – | 211 | 79.5 |
| GACUUGUCAGGAUAUCUUACAUUUGCAUCUUAGUUACCAUUGGAGAAGGGACAUGAGGAUCACCCAUGUUUGGU | 35.1 | 34.4 | – | – |
| GACUUUCGGGCAGGAUAUGGGUGCCGUCAAGACAUGAGGAUCACCCAUGUCCCAUACACGAGCGCUCAGAAGGGCUCAUUGUAG | – | – | 67 | 32.9 |
| GAGAAGGGAGGAUAUGCUGCUCGUCACUUGCGUGAUGAGUAGCAGAAGGCACAUGAGGAUCACCCAUGUAAAGG | 84.2 | 29.4 | – | – |
| GAGAAGUCAGGAUAUGCAUGGCGGGACUUGCGUCGUGGCGUGCAGAAGGGACAUGAGGAUCACCCAUGUGGAGU | 163 | 235 | – | – |

| Sequence | apparent Kd [1] [nM] | apparent Kd [2] [nM] | apparent Kd [3] [nM] | apparent Kd [4] [nM] |
| --- | --- | --- | --- | --- |
| GAGAAGUGAGGAUAUGCUGCUCGUCACUUGCGUGAUGAGUAGCAGAAGGCACAUGAGGAUCACCCAUGUAAAGG | 133 | 244 | – | – |
| GAGACGUCAGGAUAUCUGAUGUCUAACUUCGGUUAGACAUCAGAGAAGGGACAUGAGGAUCACCCAUGUCUCAA | 16.9 | 12.1 | – | – |
| GAGAGGUCAGGAUAUACGGAGAGAGGGAGUUGGUGAGGGUAACAUGAGGAUCACCCAUGUAGAAGGGACUAAGG | 27.6 | 30.1 | – | – |
| GAGAUGUGAGGAUAUCUGGACCGUGGAAGAGCCACGGUCCGAGAGAAGGCACAUGAGGAUCACCCAUGUGAUGA | 38.4 | 171 | – | – |
| GAGCUAUGAGGAUAUGCAUAGAUACGGAUUCGUGUAGUACUACAUGAGGAUCACCCAUGUAGAAGGCGUGGCAG | 14.3 | 15.9 | – | – |
| GAGCUCAAGCAGAAGGCCGUAUGUCAAUCGACAUGAGGAUCACCCAUGUAUGAGCUCGGCGUCGCGGAGGAUAUGCAGGCUCUA | – | – | 18.6 | 6.63 |
| GAGGCGCUAGCAGGAUAUGUACAUGAGGAUCACCCAUGUAAAUCUUUUUCUGGUGAAGCGCAAGUAUAGAAGGGCUAACGCUGG | 9.07 | 18.8 | – | – |
| GAGGUGUUAGGAUAUCGGAGAUGGAGACCGACGGGAUGAGCCGAGAAGGAACAUGAGGAUCACCCAUGUAGGUG | 461 | 283 | – | – |
| GAGUGACAUGAGGAUCACCCAUGUGAGGAUAUCGGACGGACCUUGUUGGCUUCCGCCGCGAGAAGGCACCUCGG | 43.9 | 40.2 | – | – |
| GAUACACAUGAGGAUCACCCAUGUGAGGAUAUGCGUACGUUGUCCGUAGGCGACGUGCGCAGAAGGCGCAAGGU | 83.2 | 95.3 | – | – |
| GAUAGGACAGAGAAGGUACGUGCUAGAGAUACUAGCAAAAUUACCUCACAUGAGGAUCACCCAUGUAAGGAUAUCUGUCCUAUC | 4.82 | 5.54 | – | – |
| GAUCAGAUAGGAUAUACAGGCUCGUCUUUAUAUUGAUCCCGACAUGAGGAUCACCCAUGUAGAAGGAUCAGAUC | 16.4 | 45.7 | – | – |
| GAUCCACAUGAGGAUCACCCAUGUGAGGAUAUGAUACUAUGUACUUCGGUACAUAGUAUCAGAAGGCAUAUGAA | 42 | 196 | – | – |
| GAUCCUUCUGUUAGGAUAUGCUUUGGGCUUCCGCAGCAGAAGGAACAUGAGGAUCACCCAUGUCCAAUGCCGUC | 56.6 | 63.9 | – | – |
| GAUUAACAUGAGGAUCACCCAUGUCGUUAUAUGGGAGGAUAUACGUGGACCGUAGUCCGCGUAGAAGGCCUAAUUG | – | – | 311 | 60.3 |
| GAUUGGCGACAAUUACAUGAGGAUCACCCAUGUUGUAGUAUGCAGGAUAUGUGGUAUAUUAUUUAACAGAAGGGCAAUAAUUUU | – | – | 69.6 | 85.9 |
| GCAACGCCUGACAUGAGGAUCACCCAUGUUAGAUUGUUAUGUCAGGAUAUUGUCGCGAAACGUGAUGAGAAGGGAUAUGUUGCU | – | – | 815 | 53.9 |
| GCAAUAGCAUGAGGAUAUGCUGGAGUUUAGACAGUAGAAGGCAUGUCAUAAGACAUGAGGAUCACCCAUGUAGUUACAAUGGCA | – | – | 18.4 | 13.6 |
